The text below walks through data of ChEMBL document CHEMBL1212879, “Synthesis and T-type calcium channel blocking activity of novel diphenylpiperazine compounds, and evaluation of in vivo analgesic activity” (Bioorg Med Chem, 2010).

Active and inactive are the calls of the source.

Experiment [1] deals with Voltage-dependent N-type calcium channel subunit alpha-1B (Homo sapiens) (UniProt Q00975). As to the kind of experiment: Inhibition of N-type Alpha-1B channel expressed in HEK293 cells by whole-cell patch-clamp method. Particulars: concentration not given here. On the set-up: concentration or dose not given beside the values. Type of experiment: cell-based.
Chain of Voltage-dependent N-type calcium channel subunit alpha-1B (Homo sapiens) (Q00975 whole entry, looked up): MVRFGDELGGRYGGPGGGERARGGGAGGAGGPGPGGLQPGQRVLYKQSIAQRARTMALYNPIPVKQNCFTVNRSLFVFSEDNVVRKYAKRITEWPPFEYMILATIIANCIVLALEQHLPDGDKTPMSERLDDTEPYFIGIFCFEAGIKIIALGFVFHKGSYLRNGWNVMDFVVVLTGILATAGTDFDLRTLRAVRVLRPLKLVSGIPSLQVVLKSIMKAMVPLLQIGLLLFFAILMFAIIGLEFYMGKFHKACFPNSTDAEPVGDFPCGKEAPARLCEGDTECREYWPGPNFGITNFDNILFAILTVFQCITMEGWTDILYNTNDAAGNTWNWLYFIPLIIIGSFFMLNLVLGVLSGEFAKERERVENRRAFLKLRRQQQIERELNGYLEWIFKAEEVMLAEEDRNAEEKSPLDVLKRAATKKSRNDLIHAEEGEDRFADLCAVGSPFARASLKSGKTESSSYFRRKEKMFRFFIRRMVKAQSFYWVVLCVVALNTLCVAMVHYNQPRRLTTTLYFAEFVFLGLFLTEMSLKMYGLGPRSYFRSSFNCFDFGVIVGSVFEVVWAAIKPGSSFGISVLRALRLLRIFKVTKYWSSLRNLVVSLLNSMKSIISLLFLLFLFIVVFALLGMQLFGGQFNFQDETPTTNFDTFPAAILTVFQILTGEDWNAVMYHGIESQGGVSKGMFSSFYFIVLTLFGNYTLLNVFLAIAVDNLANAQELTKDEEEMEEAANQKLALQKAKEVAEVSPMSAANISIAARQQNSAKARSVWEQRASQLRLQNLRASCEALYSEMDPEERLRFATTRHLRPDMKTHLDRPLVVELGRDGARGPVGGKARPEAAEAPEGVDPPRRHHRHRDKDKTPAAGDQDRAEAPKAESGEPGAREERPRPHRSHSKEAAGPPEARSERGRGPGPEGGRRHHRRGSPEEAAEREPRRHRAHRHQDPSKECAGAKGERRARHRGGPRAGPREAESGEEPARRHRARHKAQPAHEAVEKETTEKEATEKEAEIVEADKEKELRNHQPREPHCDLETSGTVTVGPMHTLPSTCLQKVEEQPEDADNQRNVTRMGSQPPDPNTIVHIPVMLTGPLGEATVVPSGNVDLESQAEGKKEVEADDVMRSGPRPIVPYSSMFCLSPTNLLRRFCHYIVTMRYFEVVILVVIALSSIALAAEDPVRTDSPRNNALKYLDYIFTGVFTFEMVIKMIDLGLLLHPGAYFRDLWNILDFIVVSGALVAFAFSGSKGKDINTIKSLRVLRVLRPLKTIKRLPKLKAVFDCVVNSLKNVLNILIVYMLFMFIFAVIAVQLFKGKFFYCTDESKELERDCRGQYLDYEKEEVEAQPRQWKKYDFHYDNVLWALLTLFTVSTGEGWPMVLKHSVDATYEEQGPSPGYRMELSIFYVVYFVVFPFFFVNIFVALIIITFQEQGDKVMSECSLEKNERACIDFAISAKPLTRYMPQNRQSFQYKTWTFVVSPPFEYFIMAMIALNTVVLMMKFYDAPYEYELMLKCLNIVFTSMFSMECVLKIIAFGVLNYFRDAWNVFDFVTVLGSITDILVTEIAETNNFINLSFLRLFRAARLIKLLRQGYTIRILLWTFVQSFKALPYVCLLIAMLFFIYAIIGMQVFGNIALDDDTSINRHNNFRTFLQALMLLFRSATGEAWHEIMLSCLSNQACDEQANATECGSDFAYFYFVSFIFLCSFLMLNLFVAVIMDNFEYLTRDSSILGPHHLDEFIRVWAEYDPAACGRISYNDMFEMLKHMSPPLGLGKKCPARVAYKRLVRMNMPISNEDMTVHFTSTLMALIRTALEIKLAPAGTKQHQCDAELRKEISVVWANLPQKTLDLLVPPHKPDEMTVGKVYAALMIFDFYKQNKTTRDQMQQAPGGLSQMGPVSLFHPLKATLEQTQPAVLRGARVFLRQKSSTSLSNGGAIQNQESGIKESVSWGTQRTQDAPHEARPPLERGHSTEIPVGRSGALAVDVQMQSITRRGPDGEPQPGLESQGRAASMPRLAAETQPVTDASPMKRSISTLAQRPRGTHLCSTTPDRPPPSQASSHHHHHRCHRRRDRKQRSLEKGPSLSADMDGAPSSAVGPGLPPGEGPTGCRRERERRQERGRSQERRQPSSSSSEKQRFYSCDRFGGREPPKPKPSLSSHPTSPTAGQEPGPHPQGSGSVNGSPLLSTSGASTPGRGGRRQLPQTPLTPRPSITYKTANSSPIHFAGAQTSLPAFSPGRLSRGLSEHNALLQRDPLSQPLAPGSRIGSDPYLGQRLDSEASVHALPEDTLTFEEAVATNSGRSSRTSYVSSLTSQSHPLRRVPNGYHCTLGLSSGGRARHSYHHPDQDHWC
The target of experiment [2] is T1, Voltage-dependent T-type calcium channel subunit alpha-1G (Homo sapiens, UniProt O43497). As to the kind of experiment: Inhibition of T-type alpha1G channel expressed in HEK293 cells by whole-cell patch-clamp method. The class given is cell-based. The procedure, abridged:
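HEK293 cells stably expressing α1G (Cav3.1); whole-cell patch clamp. External solution in mM: 140 NaCl, 2 CaCl2, 10 Hepes, 10 glucose, pH 7.4.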

Experiment [3] has as its system Rattus norvegicus. Nature of the experiment: Analgesic activity against formalin-induced inflammatory pain in rat assessed as reduction of time spent on paw licking, shaking or biting at 60 ug, sc administered after 50 mins at 5 mins intervals. The following applies: route subcutaneous.
For experiment [4], the system named is Rattus norvegicus. As to the kind of experiment: Anti-cold allodynic activity in rat assessed as tail withdrawal latency at 60 mg/kg, ip measured within cut-off time of 15 seconds for up to 24 hrs. The class given is functional, organism-based. Also on record: dose 60 mg/kg. The essentials:
(§1)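 At 2 weeks, after a baseline test, 60 mg/kg was given ip in methyl pyrrolidone/Tween 80/saline (1:1:8). Tail withdrawal latency to 4 °C (cold) or 40 °C (warm) water immersion was read at 1, 3, 5 and 24 h, with a 15 s cut-off. Versus baseline by repeated-measures ANOVA with Bonferroni t-test.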

The subject of experiment [5] is Rattus norvegicus. As to the kind of experiment: Antinociceptive activity against von Frey hair mechanically stimulated neuropathic pain in rat assessed as withdrawal threshold at 60 mg/kg, ip administered 2 weeks after surgery. On the set-up: dose 60 mg/kg. Type of experiment: functional, organism-based. The essentials:
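Tail nerve injury rats (unilateral caudal trunk transection between S1 and S2 under enflurane) received a baseline test 2 weeks post-injury. They were then dosed at 60 mg/kg ip in methyl pyrrolidone/Tween 80/saline (1:1:8). Tail withdrawal to von Frey filaments was retested at 1, 3, 5 and 24 h. Versus baseline by one-way repeated-measures ANOVA with Bonferroni t-test.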

The test system of experiment [6] is Rattus norvegicus. Nature of the experiment: Analgesic activity against formalin-induced inflammatory pain in rat assessed as reduction of pain behavior time at 60 µg/ 10 ul, sc administered after 10 mins at 5 mins intervals (reference value: 47.05 +/- 8.53 seconds). The class given is functional.
For experiment [7], the system named is Rattus norvegicus. As to the kind of experiment: Anti-warm allodynic activity in rat assessed as tail withdrawal latency at 60 mg/kg, ip measured within cut-off time of 15 seconds for up to 24 hrs. Type of experiment: functional, organism-based. Also on record: dose 60 mg/kg. The essentials:
as §1

For experiment [8], the target named is Voltage-dependent N-type calcium channel subunit alpha-1B (Homo sapiens) (UniProt Q00975). Nature of the experiment: Inhibition of N-type Alpha-1B channel expressed in HEK293 cells at 10 uM by whole-cell patch-clamp method. Type of experiment: cell-based.
Experiment [9] has as its system Rattus norvegicus. As to the kind of experiment: Analgesic activity against formalin-induced inflammatory pain in rat assessed as reduction of time spent on paw licking, shaking, biting at 60 ug, sc administered after 50 mins at 5 mins intervals(reference value: 334.21 +/- 51.10 seconds). The following applies: route subcutaneous.
The nature of experiment [10]: Inhibition of T-type Cav3 channel. The essentials:
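Whole-cell patch clamp on HEK293 cells stably expressing Cav3.1 (α1G). External solution was 140 mM NaCl, 2 mM CaCl2, 10 mM Hepes and 10 mM glucose, pH 7.4. Currents were evoked every 15 s by a 50 ms depolarizing voltage step.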

For experiment [11], the target named is T1, Voltage-dependent T-type calcium channel subunit alpha-1G. Nature of the experiment: Inhibition of T-type Cav3.1 channel.
Experiment [12] deals with Voltage-dependent T-type calcium channel subunit alpha-1H (Homo sapiens, UniProt O95180). Nature of the experiment: Inhibition of T-type Cav3.2 channel.
Experiment [13] addresses Voltage-dependent T-type calcium channel subunit alpha-1I (Homo sapiens, UniProt Q9P0X4). As to the kind of experiment: Inhibition of T-type Cav3.3 channel.
Experiment [14] in a line: Inhibition of L-type calcium channel.

T1 sequence (O43497 whole entry): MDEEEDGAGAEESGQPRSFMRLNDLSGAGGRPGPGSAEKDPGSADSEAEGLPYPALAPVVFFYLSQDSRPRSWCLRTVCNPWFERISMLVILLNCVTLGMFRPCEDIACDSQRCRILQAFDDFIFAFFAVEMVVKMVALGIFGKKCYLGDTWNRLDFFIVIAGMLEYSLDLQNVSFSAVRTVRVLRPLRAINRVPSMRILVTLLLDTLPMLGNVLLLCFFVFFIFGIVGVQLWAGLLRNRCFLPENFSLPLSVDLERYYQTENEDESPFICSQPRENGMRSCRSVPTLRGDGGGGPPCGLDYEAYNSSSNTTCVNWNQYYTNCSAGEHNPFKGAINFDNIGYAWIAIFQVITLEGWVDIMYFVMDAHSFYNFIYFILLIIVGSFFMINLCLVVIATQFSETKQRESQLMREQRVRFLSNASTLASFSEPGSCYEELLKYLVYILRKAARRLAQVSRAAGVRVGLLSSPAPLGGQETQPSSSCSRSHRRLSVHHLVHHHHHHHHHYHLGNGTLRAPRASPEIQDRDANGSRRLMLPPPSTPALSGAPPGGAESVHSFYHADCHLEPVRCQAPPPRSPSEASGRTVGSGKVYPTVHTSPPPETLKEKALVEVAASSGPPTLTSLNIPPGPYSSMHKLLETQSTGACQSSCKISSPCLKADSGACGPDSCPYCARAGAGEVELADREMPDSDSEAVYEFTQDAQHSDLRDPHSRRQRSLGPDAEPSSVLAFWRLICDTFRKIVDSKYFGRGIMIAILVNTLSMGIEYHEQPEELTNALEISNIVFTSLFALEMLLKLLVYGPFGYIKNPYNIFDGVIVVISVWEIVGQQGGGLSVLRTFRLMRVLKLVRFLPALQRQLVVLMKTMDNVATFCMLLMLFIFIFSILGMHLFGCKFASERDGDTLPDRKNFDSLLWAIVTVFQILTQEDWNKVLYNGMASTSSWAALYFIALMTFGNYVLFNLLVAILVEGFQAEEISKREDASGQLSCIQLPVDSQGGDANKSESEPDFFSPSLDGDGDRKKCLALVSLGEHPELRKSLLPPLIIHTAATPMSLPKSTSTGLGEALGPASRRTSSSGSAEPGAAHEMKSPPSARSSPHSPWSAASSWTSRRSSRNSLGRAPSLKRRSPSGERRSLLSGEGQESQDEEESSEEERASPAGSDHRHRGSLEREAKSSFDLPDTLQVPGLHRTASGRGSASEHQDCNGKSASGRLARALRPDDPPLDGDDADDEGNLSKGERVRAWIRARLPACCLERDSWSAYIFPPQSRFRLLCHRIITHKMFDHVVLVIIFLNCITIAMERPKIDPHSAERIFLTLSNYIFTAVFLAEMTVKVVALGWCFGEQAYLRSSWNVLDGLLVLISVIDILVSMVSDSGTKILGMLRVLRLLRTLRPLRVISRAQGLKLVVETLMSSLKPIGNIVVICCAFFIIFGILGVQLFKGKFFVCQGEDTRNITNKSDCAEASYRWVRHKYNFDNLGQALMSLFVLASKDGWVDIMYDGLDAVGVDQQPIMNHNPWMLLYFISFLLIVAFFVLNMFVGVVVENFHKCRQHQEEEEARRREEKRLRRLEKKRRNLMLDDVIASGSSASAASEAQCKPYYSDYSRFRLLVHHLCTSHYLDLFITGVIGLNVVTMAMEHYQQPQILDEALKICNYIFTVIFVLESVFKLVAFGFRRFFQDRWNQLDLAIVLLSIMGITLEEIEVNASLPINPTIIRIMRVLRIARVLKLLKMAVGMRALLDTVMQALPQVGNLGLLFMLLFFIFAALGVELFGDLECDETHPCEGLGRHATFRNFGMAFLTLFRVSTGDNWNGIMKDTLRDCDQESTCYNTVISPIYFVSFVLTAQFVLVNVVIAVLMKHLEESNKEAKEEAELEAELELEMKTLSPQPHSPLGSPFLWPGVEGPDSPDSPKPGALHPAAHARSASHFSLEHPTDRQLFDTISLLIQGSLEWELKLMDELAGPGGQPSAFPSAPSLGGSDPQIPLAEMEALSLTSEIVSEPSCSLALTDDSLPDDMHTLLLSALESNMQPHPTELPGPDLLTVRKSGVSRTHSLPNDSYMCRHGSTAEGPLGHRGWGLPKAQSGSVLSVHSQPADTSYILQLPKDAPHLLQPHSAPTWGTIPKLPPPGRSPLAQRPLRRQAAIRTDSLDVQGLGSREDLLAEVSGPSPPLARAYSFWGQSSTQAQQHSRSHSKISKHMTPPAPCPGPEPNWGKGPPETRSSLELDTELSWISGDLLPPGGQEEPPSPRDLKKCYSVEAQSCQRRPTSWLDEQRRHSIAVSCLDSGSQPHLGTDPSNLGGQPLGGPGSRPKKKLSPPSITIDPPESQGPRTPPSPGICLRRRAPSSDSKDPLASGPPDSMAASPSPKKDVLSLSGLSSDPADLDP

Take `CCC(CC)CNCCCC(=O)N1CCN(C(c2ccccc2)c2ccc(Cl)cc2)CC1` (stereo not drawn): in experiment [1], the inhibition is 16.8%. Besides, in [2], the IC50 worked out at 1.54 µM.
The matching figures for `COc1ccc(CNCCCC(=O)N2CCN(C(c3ccccc3)c3ccc(Cl)cc3)CC2)cc1` (stereo not drawn): 49.6% and 16.1 µM.
For `NCCCC(=O)N1CCN(C(c2ccccc2)c2ccc(Cl)cc2)CC1` (stereo not drawn), the inhibition in experiment [1] amounted to 10%. Also, the Time in experiment [3] was determined as 62.57 s; in experiment [6], 2.41 s. In addition, in experiment [2], the 50% inhibitory concentration (IC50) came out at 3.71 µM. Also, the result in [4], in experiment [5] and in experiment [7] was Active.
`O=C(CCCNCC1CCCCC1)N1CCN(C(c2ccccc2)c2ccc(Cl)cc2)CC1` (stereo not drawn): the inhibition is 84.9% in experiment [1] and 80% in experiment [8]. Further, the concentration for half-maximal inhibition (IC50) in experiment [2] is 0.19 µM. Besides, the result in experiment [4] and in experiment [7] was Active. Besides, in experiment [5], the result was inactive. The Time in [6] is listed as 1.8 s; in experiment [9], 24.32 s.
Turning to `CC(C)CNCCCC(=O)N1CCN(C(c2ccccc2)c2ccc(Cl)cc2)CC1` (stereo not drawn), the inhibition in [1] came to 13.3%. Further, the half-inhibitory concentration (IC50) in experiment [2] stood at 0.36 µM.
In experiment [10], `O=c1[nH]c2ccccc2n1C1CCN(CCCC(c2ccc(F)cc2)c2ccc(F)cc2)CC1` came in with an INH of 40 nM.
With `O=C(CCCNCc1ccc([N+](=O)[O-])cc1)N1CCN(C(c2ccccc2)c2ccc(Cl)cc2)CC1` (stereo not drawn), the values for the inhibition in [1] and in experiment [8] were 88.8% and 80%, respectively. For the same compound, in experiment [2], the IC50 came to 0.6 µM.
In the case of `NCC1(CC(=O)O)CCCCC1`, the outcome in experiment [4], in experiment [5] and in experiment [7] was Active.
Consider `Fc1ccc(C(c2ccc(F)cc2)N2CCN(C/C=C/c3ccccc3)CC2)cc1` [FLUNARIZINE], for which the dissociation constant Kd in [11] is 0.53 µM; in experiment [12], 3.6 µM; in experiment [13], 0.84 µM.
Take `O=C(CCCNCc1ccccc1)N1CCN(C(c2ccccc2)c2ccc(Cl)cc2)CC1` (stereo not drawn): the inhibition in experiment [1] turned out to be 69.8%. The half-inhibitory concentration (IC50) in experiment [2] is 1.67 µM.
For the compound `O=C(CCCNCc1c(Cl)cccc1Cl)N1CCN(C(c2ccccc2)c2ccc(Cl)cc2)CC1` (stereo not drawn), the inhibition in experiment [1] came out at 78.4%. Also, the IC50 in experiment [2] came out at 1.02 µM.
Take `CC(C)c1ccc(CNCCCC(=O)N2CCN(C(c3ccccc3)c3ccc(Cl)cc3)CC2)cc1` (stereo not drawn): the inhibition in experiment [1] worked out at 80.2%; in [8], 80%. The IC50 in experiment [2] is 0.28 µM.
With `CN(C)c1ccc(CNCCCC(=O)N2CCN(C(c3ccccc3)c3ccc(Cl)cc3)CC2)cc1` (stereo not drawn), the inhibition in experiment [1] was found to be 10.8%. Besides, the half-inhibitory concentration (IC50) in experiment [2] was 2.32 µM.
As for `CCNCCCC(=O)N1CCN(C(c2ccccc2)c2ccc(Cl)cc2)CC1` (stereo not drawn), in [1], the inhibition was 20%. In addition, the IC50 in experiment [2] amounted to 0.42 µM.
For `COCC(=O)O[C@]1(CCN(C)CCCc2nc3ccccc3[nH]2)CCc2cc(F)ccc2[C@@H]1C(C)C` [MIBEFRADIL], the IC50 in experiment [14] came out at 10 µM.
